Many of the other results were omitted from the sample, so hits are more common in it than they were.
UPR XBP1 act: adaptive UPR (XBP1) activation. CHO-XBP1 luciferase reporter, IRE1-XBP1 UPR activation, luminescence; percent of tunicamycin response, DMSO as zero. activation, % at 20 µM. hit rate 0.33% among 330,000;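 active = versus positive control, 20 µM dose yields 30% or more activation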;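 also: 100% = tunicamycin at 10 µg/mL and 0% = DMSO only wells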
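Material: CHO-XBP1 cells stably carrying IRE1-XBP1-driven luciferase reporter / Amount: 1000 cells per well / Compound: 20 µM, 1% DMSO / Times: 6 h treatment, 37 °C / Detection: luciferase luminescence / Measure: % activation of reporter signal versus tunicamycin and DMSO controls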
CHOP inh: blocks CHOP induction under ER stress. AID 2732. hit rate 3.8% among 220,000. inhibition, % at 10 µM. CHO-K1 CHOP-promoter luciferase, tunicamycin-induced, 15-18 h;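 active = compounds that reduced the stress-induced luciferase reporter signal by more than about 70% of percent inhibition, limit read from the data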;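 also: 0% = tunicamycin plus vehicle and 100% = wells without tunicamycin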
Jurkat NFkB inh: inhibitors of the PMA/ionomycin-induced NF-kB reporter in Jurkat cells; PMA/ionomycin-induced NF-kB luciferase reporter, luminescence; inhibition, % at 4 µM; hit rate 0.53% among 330,000; in the data active = inhibition above about 50%
697 NFkB inh: inhibitors of the PMA/ionomycin-induced NF-kB reporter in 697 B cells; 697 B-cell NF-kB luciferase reporter, 16 h; inhibition, % at 4 µM; hit rate 0.33% among 330,000; AID 435022; in the data active = inhibition above about 35%
UPR CHOP act: apoptotic UPR (CHOP) activation | CHO-CHOP luciferase reporter, luminescence; percent of tunicamycin response over DMSO baseline | activation, % at 10 µM | hit rate 0.34% among 330,000 | AID 449763;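 active = at 10 µM dose, activation of 40% or more, normalized to positive control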;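 also: 100% = tunicamycin at 10 µg/mL and 0% = DMSO alone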
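System: CHO CHOP reporter cells. Amount: 500 cells per well. Buffer or medium: F12 medium, 10% FBS. Compound dosing: one dose, 10 µM in 0.5% DMSO. Incubation: 6 h compound exposure at 37 °C after overnight seeding. Technique: Steady-Glo luciferase luminescence. Benchmarks: tunicamycin and DMSO controls.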
UPR XBP1 confirm: confirmation of adaptive unfolded protein response (XBP1) activators; shares compounds with UPR XBP1 act; CHO-XBP1 IRE1-XBP1 luciferase reporter, luminescence; activation, % at 20 µM; hit rate 63% among 1,000; AID 485299;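 active = reporter signal at least 30% of the positive control's activation in two or more of four replicate wells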;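 also: plate controls were DMSO negative control for no effect and tunicamycin 10 µg/mL positive control for full effect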
Numbers without * were called inactive; . = no result shown.

SMILES | UPR XBP1 act | CHOP inh | Jurkat NFkB inh | 697 NFkB inh | UPR CHOP act | UPR XBP1 confirm
O=C(N/N=C/c1c(Cl)[nH]c2ccccc12)c1ccc2c(c1)OCCO2 | 5 | -22 | -18 | -60 | 3 | .
ON=C1c2cc(OCCN3CCCCC3)ccc2-c2ccc(OCCN3CCCCC3)cc21 | -7 | . | -5 | -3 | 6 | .
O=C(COC(=O)CSc1ccc(F)cc1)NCCCc1ccccc1 | 44* | . | -11 | -12 | 0 | 0
CCCC(=O)Nc1nnc(SCC(=O)Nc2nc(C)cs2)s1 | -3 | . | -8 | 16 | 1 | .
CCc1ccc(C(=O)N/N=C/c2ccncc2)s1 | -4 | . | -6 | -15 | 4 | .
CCOC(=O)c1sc(NC(C)=O)cc1C | 2 | -1 | -8 | 5 | 2 | .
Cc1ccccc1C(=O)O[C@H]1[C@H](Cc2ccccc2)NS(=O)(=O)[C@H]2CC3C=C[C@]12O3 | 1 | . | -33 | 0 | 0 | .
Cc1ccc(-c2csc(/C(C#N)=C/Nc3ccc4c(c3)OCCO4)n2)cc1 | 33* | 21 | 48 | 12 | 3 | 30
Cc1ccc2c(c1)C(=O)C(=O)N2Cc1ccc(C(F)(F)F)cc1 | 51* | . | 2 | 8 | 2 | 46*
CCN(CC1COc2ccccc2O1)C(=S)NC1CC2CCC1C2 (centres undefined) | -4 | 7 | -7 | -17 | 0 | .
CCCCn1c(N)c(N(Cc2ccccc2OC)C(=O)CSCC(=O)Nc2cccc(C)c2)c(=O)[nH]c1=O | -3 | . | 17 | -12 | -1 | .
O=C(Nc1ccc([N+](=O)[O-])cc1)c1nc[nH]c1C(=O)NC1CCCCC1 | 166* | 57 | 15 | 6 | 24 | 172*
COc1ccc(C(=O)/C=C/c2cccs2)c(OC(=O)c2cccc([N+](=O)[O-])c2)c1 | 42* | -99 | -16 | -15 | 8 | 56*
NCCc1c(-c2ccccc2)n(-c2ccccc2)c2ccccc12 | 38* | -9 | 45 | 2 | 4 | 84*
O=C(NCC1CCCO1)C(c1ccncc1)N(Cc1cccs1)C(=O)CN1C(=O)c2ccccc2S1(=O)=O (centres undefined) | -2 | -1 | -11 | 6 | 1 | .
O=C(/C=C/c1c(F)cccc1Cl)N1CCc2ccccc2C1 | 2 | . | -14 | -7 | 7 | .
C[C@@H]1CN([C@H](C)CO)C(=O)Cc2cc(NS(=O)(=O)c3ccc(Cl)cc3)ccc2O[C@H]1CN(C)Cc1ccc(C(F)(F)F)cc1 | 48* | . | 1 | -13 | 28 | 22
CC/C(=N/Nc1ccccc1)c1cnnc(-c2ccccc2)n1 | 69* | 40 | -19 | -27 | 4 | 10
COCCOC(=O)c1c(C)oc2ccc(OC(=O)c3ccc4c(c3)OCO4)cc12 | 76* | 69 | -8 | -10 | 8 | 0
O=C(COc1cccc(Br)c1)Nc1ccc(N2CCOCC2)cc1N1CCOCC1 | -6 | . | 11 | -19 | 0 | .
COc1cc2nc(N3CCN(c4cc(C)ccc4C)CC3)nc(N)c2cc1OC | 109* | . | 26 | -18 | 36 | 62*
COc1ccccc1C1C([N+](=O)[O-])=CC([N+](=O)[O-])=CN1C (centres undefined) | 51* | 43 | 20 | 16 | 25 | 0
COc1ccc(Br)cc1-c1nc2c(c(=O)[nH]c(=O)n2Cc2ccccc2)n1C | 50* | . | 10 | 0 | 1 | 65*
O=C(Oc1ccc2c(c1)OCC2=O)c1ccccc1 | 37* | 24 | -7 | -11 | 7 | 24
O=C(Nc1ccc(F)cc1)Nc1ccc(Cl)cn1 | 3 | 9 | -44 | -37 | 2 | .
SMILES | UPR XBP1 act | CHOP inh | Jurkat NFkB inh | 697 NFkB inh | UPR CHOP act | UPR XBP1 confirm
CCOC(=O)c1c(NC(=O)c2cc(C)on2)c2cc([N+](=O)[O-])ccc2n1C | 84* | -5 | 9 | -16 | 20 | 49*
Cc1cc(C)cc(NC(=O)COC(=O)c2cccc(S(=O)(=O)N3CCCCC3)c2)c1 | 3 | . | 11 | 6 | 2 | .
Nc1c(-c2ccccc2)cnn1-c1cccc(Cl)c1 | -8 | . | -120 | -136 | 4 | .
CC1=NN(c2ccccc2)C(=O)/C1=C\c1cn(-c2ccccc2)nc1C | -3 | -1 | -1 | 12 | 0 | .
COc1ccc2cc1Oc1ccc(cc1)C[C@H]1c3c(cc(OC)c4c3Oc3c(ccc5c3[C@H](C2)N(C)CC5)O4)CCN1C | 68* | . | 8 | 8 | 19 | 52*
Cc1noc(C)c1S(=O)(=O)N(C)C[C@H]1Oc2c(NC(=O)NC(C)C)cccc2C(=O)N([C@H](C)CO)C[C@@H]1C | -2 | . | -1 | 9 | -1 | .
Cc1cccc(C(=O)NCC(=O)N2CCOCC2)c1 | 0 | . | -12 | 11 | 0 | .
COc1cnc(-c2ccccn2)nc1Sc1ccc(Cl)cc1 | 32* | 30 | -9 | -39 | 8 | 8
CC1CCCN(C(=O)CN(c2ccccc2)S(=O)(=O)c2ccc(F)cc2)C1 (centres undefined) | 0 | . | -12 | -29 | 1 | .
O=C(Cn1c(-c2ccccn2)nc2ccccc21)N/N=C/c1cccnc1 | 1 | 12 | 12 | 12 | 0 | .
CC(=O)Nc1ccc(S(=O)(=O)Nc2nc(C)nc3sc(C)c(C)c23)cc1 | 0 | . | 43 | 19 | -1 | .
Cc1ccc(NC(=O)/C(C#N)=C(\N)C(Cl)(Cl)Cl)nc1 | 30 | 101* | -51 | -50 | 25 | -4
CC(=O)c1cccc(NC(=S)NC(=O)Cc2ccccc2)c1 | 2 | 3 | 0 | -18 | 2 | .
O=c1oc2ccccc2n1CCn1c2ccccc2c2nc3ccccc3nc21 | 9 | 48 | -13 | -18 | 2 | .
Cc1ccc2c(=O)[nH]c(Nc3nc(C)cc(-c4ccccc4)n3)nc2c1 | 33* | 42 | 2 | 18 | 8 | 43*
COc1ccc(/C=N\NC(=O)c2cc(O)c(O)c(O)c2)cc1COc1ccc(C(=O)OCC(C)C)cc1 | 41* | . | 18 | -14 | 5 | 25
COc1ccc(Cl)cc1N=Cc1c(O)c2ccccc2oc1=O | 42* | . | 5 | 11 | 32 | 11
COc1ccccc1-c1cc(-c2ccccc2)nc(SC(C(N)=O)c2ccccc2)c1C#N (centres undefined) | 70* | 76* | -4 | -9 | 13 | 46*
O=C1c2ccccc2C(=O)N1CCCOCc1c[nH]c(=O)[nH]c1=O | 32* | -29 | 6 | 11 | -1 | 0
C#CCn1c(=NC(=O)c2ccc(Cl)s2)sc2cccc(OC)c21 | 136* | 79* | -32 | -34 | 10 | 112*

Assay outcomes: PubChem, several laboratories
